Measurements reported in ChEMBL document CHEMBL1137735, “Novel 4H-1,3,4-oxadiazin-5(6H)-ones with hydrophobic and long alkyl chains: design, synthesis, and bioactive diversity on inhibition of monoamine oxidase, chitin biosynthesis and tumor cell” (Eur J Med Chem, 2009).
pIC50: −log10 of the molar value. The source made the active and inactive calls. The rule behind the calls is not given here.

How the values were obtained:
[1] = Inhibition of rat brain mitochondrial MAO by kynuramine fluorimetric assay
PC-3 = test: Cytotoxicity against human PC3 cells by SRB assay; assay type: functional, cell-based
How it was run: (§1)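 Growth inhibition of human lung A-549 and prostate PC-3 cancer cell lines, read out by sulforhodamine B dye staining; IC50 taken as the concentration giving 50% inhibition.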

Rattus norvegicus [2] = species: Rattus norvegicus; test: Inhibition of rat brain mitochondrial MAO at 0.8 mmol/L by kynuramine fluorimetric assay
Rattus norvegicus [3] = species: Rattus norvegicus; test: Inhibition of rat brain mitochondrial MAO at 0.008 mmol/L by kynuramine fluorimetric assay
Rattus norvegicus [4] = species: Rattus norvegicus; test: Inhibition of rat brain mitochondrial MAO at 0.08 mmol/L by kynuramine fluorimetric assay
A549 = test: Cytotoxicity against human A549 cells by SRB assay; assay type: functional, cell-based; how it was run: as §1
Saccharomyces cerevisiae [5] = test: Inhibition of chitin synthase-mediated chitin synthesis in yeast at 250 uM by high throughput assay
How it was run: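 Yeast Saccharomyces cerevisiae cell extracts used as chitin synthase source in a modified non-radioactive chitin synthase assay; compounds screened at a single fixed level.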

Saccharomyces cerevisiae [6] = test: Inhibition of chitin synthase-mediated chitin synthesis in yeast by high throughput assay
How it was run: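 Enzyme source is Saccharomyces cerevisiae cell extract, run in a modified non-radioactive chitin synthase assay; five serial dilutions per compound tested to follow concentration dependence.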

Rattus norvegicus [7] = species: Rattus norvegicus; test: Inhibition of rat brain mitochondrial MAO at 1 mmol/L by kynuramine fluorimetric assay
Rattus norvegicus [8] = species: Rattus norvegicus; test: Inhibition of rat brain mitochondrial MAO at 0.01 mmol/L by kynuramine fluorimetric assay
Rattus norvegicus [9] = species: Rattus norvegicus; test: Inhibition of rat brain mitochondrial MAO at 0.1 mmol/L by kynuramine fluorimetric assay

Row | pIC50 [1] | inhibition (Saccharomyces cerevisiae [5]) | inhibition (Rattus norvegicus [7]) [%] | inhibition (Rattus norvegicus [8]) [%] | inhibition (Rattus norvegicus [9]) [%] | Compound | also measured
1 | 3.39 | Active |  |  |  | CCCCC(CCCC)N1N=C(c2cc(OC)c(OC)c(OC)c2)OCC1=O | pIC50 (PC-3): 4.84; inhibition (Rattus norvegicus [2]): 61.4%; inhibition (Rattus norvegicus [3]): 14%; inhibition (Rattus norvegicus [4]): 23.5%; pIC50 (A549): 5.00
2 |  | 98% |  |  |  | CCCCC(CCCC)N1N=C(c2cccnc2OCC)OCC1=O | inhibition (Saccharomyces cerevisiae [6]): Dose-dependent effect
3 | 3.22 | Active |  |  |  | CCCCC(CCCC)N1N=C(c2ccc3ccccc3c2)OCC1=O | pIC50 (PC-3): 4.37; inhibition (Rattus norvegicus [2]): 54.6%; inhibition (Rattus norvegicus [3]): 12.8%; inhibition (Rattus norvegicus [4]): 20.3%; pIC50 (A549): < 4.00
4 | 3.38 | Active |  |  |  | CCCCC(CCCC)N1N=C(c2ccc(Cl)cc2)OCC1=O | inhibition (Rattus norvegicus [2]): 58.8%; inhibition (Rattus norvegicus [3]): 11.2%; inhibition (Rattus norvegicus [4]): 28.2%; pIC50 (A549): 4.61
5 | 3.62 |  | 71.2 | 2.8 | 37 | CCc1ccc(C(=O)NNCCC#N)cc1 | 
6 |  | 95% |  |  |  | CCCCOC(=O)CCN1N=C(c2cccc(C)c2)OCC1=O | inhibition (Saccharomyces cerevisiae [6]): Dose-dependent effect
7 |  | Active |  |  |  | CCCCC(CCCC)N1N=C(c2cc(C)cc(C)c2)OCC1=O | 
8 |  |  | 14.2 | 6.4 | 5.13 | CCCCC(CCCC)NNC(=O)c1ccccc1Cl | 
9 | 2.58 |  | 28.6 | 7.52 | 2.71 | CCCCC(CCCC)NNC(=O)c1ccc(Cl)cc1 | 
10 |  | Active |  |  |  | CCCCC(CCCC)N1N=C(c2ccc(Cl)cc2Cl)OCC1=O | 

Further lines, the compound ahead of its results:

Row | Compound | pIC50 [1] | inhibition (Saccharomyces cerevisiae [5]) | inhibition (Rattus norvegicus [7]) [%] | inhibition (Rattus norvegicus [8]) [%] | inhibition (Rattus norvegicus [9]) [%] | also measured
11 | CCCCC(CCCC)NNC(=O)c1cccnc1OCC |  |  | 21.7 | 0 | 6.09 | 
12 | CCCCC(CCCC)NNC(=O)c1ccc(Cl)cc1Cl |  |  | 10.5 | 9.33 | 3.52 | 
13 | CCc1ccc(C2=NN(CCC#N)C(=O)CO2)cc1 | 3.37 | Active |  |  |  | pIC50 (PC-3): < 4.00; inhibition (Rattus norvegicus [2]): 59.7%; inhibition (Rattus norvegicus [3]): 9.73%; inhibition (Rattus norvegicus [4]): 25.5%; pIC50 (A549): < 4.00
14 | O=C(NC(=O)c1c(F)cccc1F)Nc1ccc(Cl)cc1 |  | inactive |  |  |  | 
15 | CCCCC(CCCC)N1N=C(c2ccc3c(c2)OCO3)OCC1=O |  | Active |  |  |  | 
16 | C[C@@H]([C@H](N)C(=O)N[C@H](C(=O)O)[C@H]1O[C@@H](n2ccc(=O)[nH]c2=O)[C@H](O)[C@@H]1O)[C@H](O)c1ccc(O)cn1 |  |  |  |  |  | inhibition (Saccharomyces cerevisiae [6]): Dose-dependent effect
17 | N#CCCN1N=C(c2ccccc2)OCC1=O |  |  |  |  |  | Activity (Saccharomyces cerevisiae [5]): Active
18 | CCCCC(CCCC)N1N=C(c2ccc(CC)cc2)OCC1=O |  | Active |  |  |  | 
19 | CCCCC(CCCC)NNC(=O)c1ccc2ccccc2c1 |  |  | 33.1 | 0 | 8.47 | 
20 | CCCCC(CCCC)NNC(=O)c1cc(OC)c(OC)c(OC)c1 | 2.64 |  | 35.5 | 4.67 | 8.16 | 
21 | CCCCC(CCCC)NNC(=O)c1ccc2c(c1)OCO2 |  |  | 62.8 | 0 | 13.8 | 
